Screening data: PubChem BioAssay, Columbia University Molecular Screening Center
Insulin prom act – TRM-6 insulin promoter activation; TRM-6 cells, insulin promoter eGFP reporter, imaging; plate-scaled: unstimulated 0, stimulated control 100; activation, % at 2 µM; actives 0.81% (n = 130,000);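 active means activation at 2 µM above a set limit, confirmed on inspection of the cell images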;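 further: share of cells whose green reporter signal exceeds an intensity cutoff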
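material = TRM-6 human fetal islet cells, insulin promoter–eGFP reporter | input = 1,000 TRM-6 cells seeded per well | benchmarks = stimulated versus unstimulated wells as plate controls | measured by = automated fluorescence imaging of paraformaldehyde-fixed, Hoechst-counterstained cells, green channel | schedule = compound exposure 48 h, 37 °C | reagent = tamoxifen at 0.75 µM added at seeding for reporter induction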
The depositor's hits bear a star. The full list was thinned out, with hits kept by preference.

SMILES	Insulin prom act
Cc1nc(CC(C)C)cc(C(=O)N2CCCC(CNS(=O)(=O)c3cccs3)C2)n1 (configuration not stated)	421*
CC(=O)OCc1c(F)c(F)c(-n2nc(C)cc2C)c(F)c1F	9
COc1ccc(/C=C/C2=NN(Cc3ccccc3)C(=O)CC2)cc1	388*
O=C(N1CCOCC1)N1CCN(C(=O)N(c2ccccc2)c2ccccc2)CC1	-5
CCOC(=O)CSc1ccc(S(=O)(=O)N(C)C2CCCCC2)cc1[N+](=O)[O-]	-3
COc1ccc(NC(=S)Nn2cnnc2)cc1OC	-5
Cc1ccc(Cn2nnnc2CN2CCC(O)(c3ccc(F)cc3)CC2)cc1	0
O=C(CCSc1nc2ccccc2s1)N/N=C/c1c(O)ccc2ccccc12	4
CCN1CCN(C(=S)NC(C)c2ccccc2)CC1 (configuration not stated)	3
CCOc1cc(C(=O)N(C)Cc2cc3cc(OC)ccc3[nH]c2=O)cc(OCC)c1OCC	4
CC(C)C(NS(=O)(=O)c1cccs1)C(=O)NCc1ccc2c(c1)OCO2 (configuration not stated)	162*
Cc1cc(NC(=O)c2ccc(NC(=O)CC(C)C)cc2)no1	523*
COc1ccc(-[n+]2c(C)cc(/C=C3\Sc4ccccc4N3C)cc2C)cc1	400*
O=C(O)c1ccc(CS(=O)c2cccc(C(F)(F)F)c2)o1 (configuration not stated)	40
O=C(CCn1nnc(-c2cccs2)n1)NC1CCCCC1	-7
Cc1nn(CC(=O)O)c(=O)c2ccccc12	-9
Cc1cc(C)c(NS(=O)(=O)c2ccc(NC(=O)CCC(=O)O)cc2)c(C)c1	-8
CCOC(=O)c1ccccc1NC(=O)c1ccc(N(C)S(C)(=O)=O)cc1	388
CCCNC(=O)NC(=O)CSc1ccc2c(c1)OCCO2	-3
Fc1ccc(Sc2ccccc2CNC2=NCCN2)cc1	0
O=C(CSc1nnc(-c2ccc(Cl)cc2)n1Cc1ccco1)NCc1ccc2c(c1)OCO2	80*
CC1CCN(C(=O)Cn2c(SCC(=O)Nc3nccs3)nc3ccccc32)CC1	154*
CC(C)C(=O)Nc1ccc(C(=O)c2ccccc2)cc1	0
CC(NC(=S)Nc1ccc(Cl)cc1)C(c1ccccc1)N1CCOCC1 (configuration not stated)	-7
CCc1cc(-c2n[nH]c(=S)n2-c2ccccc2C)cs1	8
SMILES	Insulin prom act
OCCc1ccc(-c2ccc(Cl)cc2)o1	450*
CC(OC(=O)c1cc2sccc2n1C)C(=O)NCCc1ccccc1 (configuration not stated)	6
CCCS(=O)(=O)c1c(S(=O)(=O)CCC)c2cnccn2c1C(=O)c1ccc(Cl)cc1	8
CCOC(=O)CC(NC(=O)Cn1nnc(-c2ccccc2)n1)c1ccc(OC)cc1 (configuration not stated)	-6
Cc1ccccc1NC(=O)c1c(Cl)nc(C)c(Cl)c1C	156
Cc1ccc(CNS(=O)(=O)NCc2ccccc2)cc1	-8
Cc1cccc(OCc2nnc(SCC(=O)Nc3cccc(C(=O)N4CCOCC4)c3)o2)c1C	0
CNc1nc(N/N=C/c2ccc([N+](=O)[O-])cc2)nc(Nc2ccccc2)n1	0
O=C(Cn1c(=O)n(-c2ccc(F)cc2)c(=O)c2sccc21)c1ccccc1	-7
CCN(C(=O)Cc1c(C(=O)O)n(C)c2ccccc12)c1ccc(F)cc1	-7
CCOC(=O)CC(=O)CSc1ncnc2c1cnn2-c1ccccc1	-100
COC(=O)CCC(=O)Nc1cccc(Cl)c1	0
COc1cccc(-n2c(Cc3cc(=O)[nH]c(=O)[nH]3)nnc2SCc2cccc(C(F)(F)F)c2)c1	7
COc1cc(OC)c(-c2cc(C(=O)O)ccc2OC)c(OC)c1	0
CCOc1cc(N2CCOCC2)c(OCC)cc1NC(=O)c1ccc(OCc2c(C)noc2C)c(OC)c1	10
Cc1ccc(NC(=O)c2cc(S(=O)(=O)c3ccccc3)ccc2Cl)cc1	-6
Fc1ccc(CNc2nc(-c3ccccc3)nc3ccccc23)cc1	0
CCN(CC(=O)Nc1ccccc1OC)CC(=O)Nc1c(Cl)ccc(C)c1Cl	0
Cc1cccc(Nc2nnc(-c3ccc(N4CCOCC4)c([N+](=O)[O-])c3)c3ccccc23)c1	-8
CCOC(=O)c1cnc2cc(C)nn2c1-c1ccccc1	3
COc1ccc(Cl)cc1NC(=O)c1ccccc1C	-3
Cc1cc(C)c2nc(/N=C(\N)NC(=O)Nc3ccccc3)nc(C)c2c1	5
O=C(COC(=O)c1cc(Br)ccc1O)Nc1cc(S(=O)(=O)N2CCCC2)ccc1Cl	9
O=C(NCc1cccc(F)c1)c1noc2c1CCCC2	257*
CCCC(=O)C1=C(O)C(C(=O)OC)C(C)(C)CC1=NC(C)C (configuration not stated)	480*
SMILES	Insulin prom act
O=C1/C(=C/c2ccc(F)cc2)CCC1C1CCCC1 (configuration not stated)	442*
CN(C)c1ccc(C2CC(c3ccccc3)=Nc3nc(-c4ccccc4)cn32)cc1 (configuration not stated)	-3
Cc1cc(=O)oc(C)c1C(=O)NCc1c(F)cc(F)cc1F	136*
c1cc2c(cc1CN1CCOCC1)OCO2	3
COc1ccc(C(=O)NCCSCc2ccccc2)cc1OC	8
COCC(C)NC(=O)Cc1ccc(F)cc1 (configuration not stated)	-64
CC1c2c([nH]c3ccccc23)CCC1C(=O)O (configuration not stated)	-5
Cc1ccc(NC(=O)Cn2cnc3c(nnn3Cc3ccc(F)cc3)c2=O)cc1	5
Cc1ccsc1/C=N/N1CCN(C2c3ccccc3-c3ccccc32)CC1	-3
COc1cccc(C2C3CN(C)CC=C3C(C#N)=C(N)C2(C#N)C#N)c1OC (configuration not stated)	147*
COc1ccccc1NC(=O)CCC(=O)OCc1ccc(Cl)cc1	0
O=C(Nc1nc2ccccc2[nH]1)c1cc2ccccc2o1	0
CCOc1ccc(NC(=O)C(C)Oc2ccccc2C(=O)Nc2ccc(C)c(Cl)c2)cc1 (configuration not stated)	-8
Cc1ccc(Nc2nc(N)c([N+](=O)[O-])c(N3CCC(C)CC3)n2)cc1C	529*
CCOc1ccc2ccccc2c1/C=N/NC(=O)CC1(C)OCCCO1	0
CS(=O)(=O)N(CC(=O)NCc1ccco1)c1ccccc1Cl	-7
COc1ccc(N/N=C(C)/C(=N/O)C(=O)Nc2ccccc2)cc1	9
O=C(CSCCO)Nc1cc(C(F)(F)F)ccc1Cl	310
CCC(CC)c1nnc(NC(=O)[C@@H](NC(=O)c2cccc(C)c2)C(C)C)s1	-9
COc1ccc(NC(=O)CCN2C(=O)C3CC=C(Cl)CC3C2=O)cc1 (configuration not stated)	7
Cc1nn(C)cc1C(C(=O)NC1CCCCC1)N(C(=O)c1cnccn1)c1ccc(Oc2ccccc2)cc1 (configuration not stated)	0
CCOC(=O)C1CCN(C(=O)CSc2nccc(C)n2)CC1	-5
CCOC(=O)C1CCCN(C(=S)Nc2ccc(OC)cc2)C1 (configuration not stated)	0
Cc1cc(C)nc(SCC(=O)Nc2ccc(N3CCOCC3)cc2)n1	-10
CN=C(C)c1c(O)c2ccccc2oc1=O	3
SMILES	Insulin prom act
CCN(C(=O)CSc1nnc(Nc2ccccc2)s1)C1CCS(=O)(=O)C1 (configuration not stated)	6
Cc1cccc(NC(=O)/C(C#N)=C/c2ccc(Sc3ccccc3)o2)c1C	-100
COc1ccc(N=C2S/C(=C\c3cccs3)C(=O)N2CC(C)C)cc1	-3
S=C1NCCc2ccccc2C1c1ccccc1Cl (configuration not stated)	469*
CC(C)Cc1nnc(NC(=O)CS(=O)(=O)Cc2ccccc2)s1	6
COC(=O)c1c(NC(=O)c2nn(C)cc2Cl)sc2c1CCCC2	3
COc1ccccc1NS(=O)(=O)c1cccc2cccnc12	-50
